Data on two compounds can be found in ChEMBL document CHEMBL1145471, “Small molecule regulators of autophagy identified by an image-based high-throughput screen” (Proc Natl Acad Sci U S A, 2007).

Calls of active or inactive are those of the source. The rule behind the calls is not given here.

In test [1] the target is Serine/threonine-protein kinase mTOR (Homo sapiens, UniProt P42345). The experiment in a line: Effect on mTOR phosphorylation in human H4 cells at 3.7 uM after 4 hrs. In kind it is cell-based. An outline of the steps: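 H4 cells exposed to compound for 4 h. Lysates analysed by Western blot with anti-phospho and anti-total mTOR antibodies, with actin as loading control. Rapamycin served as reference.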

Test [2] deals with H4. The experiment in a line: Effect on FYVE-RFP+ vesicle intensity per cell in human H4 cells after 2 hrs relative to control. The class given is functional. On the set-up: concentration or dose not given beside the values. The essentials: (§1)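 H4 cells stably expressing FYVE-RFP (H4-FYVE), grown in DMEM with 10% FBS, penicillin/streptomycin and 2 mM L-glutamine at 37°C, 5% CO2, seeded in 96-well plates and exposed to compound. Fixed in 4% paraformaldehyde, nuclei stained with 3 μg/ml DAPI, FYVE-RFP+ vesicles quantified by high-throughput fluorescence microscopy against DMSO control. Triplicate wells, mean ± SD.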

The test system of test [3] is H4. Put plainly: Effect on FYVE-RFP+ vesicle intensity per cell in human H4 cells after 4 hrs relative to control. The class given is functional. Further details: concentration or dose not given beside the values. The essentials:
as §1

Test [4] relates to H4. Put plainly: Increase in light chain 3-GFP+ autophagosome vesicle number per cell in human H4 cells at 3.7 uM after 24 hrs by high throughput fluorescence microscopy relative to control. In kind it is functional. An outline of the steps:
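H4 cells stably expressing LC3-GFP were grown in DMEM with 10% FBS and 2 mM L-glutamine at 37°C, 5% CO2. They were exposed to each compound for 24 h, with DMSO as negative and rapamycin as positive control. Cells were then fixed in 4% paraformaldehyde and stained with 3 μg/ml DAPI. High-throughput fluorescence imaging scored LC3-GFP spot number, size and intensity, expressed relative to DMSO. Mean ± SD of triplicates; experiments repeated three times.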

For test [5], the system named is H4. Put plainly: Increase in long-lived protein degradation in human H4 cells after 24 hrs relative to control. The class given is functional. Further details: concentration or dose not given beside the values.
For test [6], the system named is H4. The experiment in a line: Increase in long-lived protein degradation in human H4 cells after 4 hrs relative to control. Further details: concentration or dose not given beside the values. The class given is functional.
The test system of test [7] is H4. Put plainly: Increase in light chain 3-GFP+ autophagosome vesicle intensity per cell in human H4 cells at 3.7 uM after 24 hrs by high throughput fluorescence microscopy relative to control. In kind it is functional. An outline of the steps: (§2)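 H4 cells stably expressing LC3-GFP, seeded in 96-well plates and exposed to compound for 24 h; screening concentrations were 3–12 μM, with rapamycin 0.22 μM and bafilomycin A1 0.40 μM. Cells fixed in 4% paraformaldehyde and stained with 3 μg/ml DAPI. Number, size and intensity of LC3-GFP spots measured by high-throughput fluorescence microscopy and expressed as percent of DMSO-treated wells. Rapamycin was the positive control. Triplicate wells, mean ± SD; experiments repeated three times.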

The subject of test [8] is H4. Put plainly: Reduction of poly(Q) level in human H4 cells expressing EGFP-Q79-HA after 24 hrs. The class given is functional, cell-based. An outline of the steps:
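H4 cells were transiently transfected with an EGFP-Q79-HA expression vector. The medium was replaced 6 h after transfection and compounds were added. Poly(Q) was detected with anti-HA antibody.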

The test system of test [9] is H4. The experiment in a line: Increase in long-lived protein degradation in human H4 cells after 2 hrs relative to control. In kind it is functional. Further details: concentration or dose not given beside the values.
Test [10] has as its system H4. The experiment in a line: Effect on FYVE-RFP+ vesicle intensity per cell in human H4 cells after 8 hrs relative to control. The class given is functional. Further details: concentration or dose not given beside the values. The essentials:
as §1

The subject of test [11] is H4. The experiment in a line: Increase in ratio of light chain 3 subunit 2 to light chain 3 subunit 1 in human H4 cells at 3.7 uM after 4 hrs by Western blot. The class given is functional, cell-based. An outline of the steps: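 H4 cells were treated with each compound for 4 h, then lysed. Lysates were immunoblotted with anti-LC3 antibody, with actin as loading control. LC3II and LC3I bands were compared as an LC3II/LC3I ratio.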
On the technique in general: Immunoblotting shows a protein as a band on a membrane.

Test [12] relates to H4. The experiment in a line: Increase in light chain 3-GFP+ autophagosome vesicle area per cell in human H4 cells at 3.7 uM after 24 hrs by high throughput fluorescence microscopy relative to control. The class given is functional. The essentials: as §2
Test [13] relates to H4. Put plainly: Induction of light chain 3-GFP level in human H4 cells at 3.7 uM after 24 hrs by high throughput fluorescence microscopy relative to control. The class given is functional. An outline of the steps:
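H4 cells stably expressing LC3-GFP, grown in DMEM with 10% FBS, penicillin/streptomycin and 2 mM L-glutamine at 37°C, 5% CO2. Cells were seeded in 96-well plates and exposed to library compounds at 3–12 μM for 24 h, then fixed in 4% paraformaldehyde and stained with 3 μg/ml DAPI. LC3-GFP spot number, size and intensity were measured by high-throughput fluorescence microscopy and expressed relative to DMSO. Triplicates, mean ± SD.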

Test [14] has as its system H4. Put plainly: Increase in long-lived protein degradation in human H4 cells after 1 hr relative to control. On the set-up: concentration or dose not given beside the values. The class given is functional.
Test [15] has as its system H4. The experiment in a line: Increase in light chain 3-GFP+ autophagosome vesicle area per cell in human H4 cells at 6.1 uM after 24 hrs by high throughput fluorescence microscopy relative to control. In kind it is functional. An outline of the steps:
(§3)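 H4 cells stably expressing LC3-GFP, seeded in 96-well plates and exposed to compound for 24 h; fixed in 4% paraformaldehyde, nuclei stained with 3 μg/ml DAPI. Automated fluorescence microscopy scored number, size and intensity of LC3-GFP spots; values expressed relative to DMSO-treated wells, rapamycin positive control. Triplicate wells, mean ± SD; experiments repeated three times.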

Test [16] has as its system H4. The experiment in a line: Induction of light chain 3-GFP level in human H4 cells at 6.1 uM after 24 hrs by high throughput fluorescence microscopy relative to control. In kind it is functional. An outline of the steps:
(§4)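 H4 cells stably expressing LC3-GFP, kept in DMEM/10% FBS at 37°C, 5% CO2, were seeded in 96-well plates and exposed to compound for 24 h. Cells were then fixed in 4% paraformaldehyde and stained with 3 μg/ml DAPI. Automated fluorescence microscopy scored the number, size and intensity of LC3-GFP spots. Values are percent of DMSO wells, in triplicate, mean ± SD. Rapamycin served as positive control.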

The subject of test [17] is H4. Put plainly: Increase in light chain 3-GFP+ autophagosome vesicle number per cell in human H4 cells at 6.1 uM after 24 hrs by high throughput fluorescence microscopy relative to control. The class given is functional. The essentials:
as §4

Test [18] concerns H4. The experiment in a line: Increase in light chain 3-GFP+ autophagosome vesicle intensity per cell in human H4 cells at 6.1 uM after 24 hrs by high throughput fluorescence microscopy relative to control. The class given is functional. The essentials: as §3

As to `CCCCc1oc2ccccc2c1C(=O)c1cc(I)c(OCCN(CC)CC)c(I)c1` [AMIODARONE], the outcome in test [1] was inactive. In addition, the Activity with H4 [2] is 92.5%; in the test with H4 [3], 89.23%; with H4 [4], 189.25%; in the test with H4 [5] it was 116.73%; in the test with H4 [6], 110.75%; with H4 [7], 327.25%. Also, the Activity result is “Dose-dependent effect” with H4 [8]; 122.42% in the test with H4 [9]; 83.45% in the test on H4 [10]; 236.64% with H4 [12]; 138.5% in the test with H4 [13]; 101.32% with H4 [14]. The outcome in the test on H4 [11] was Active.

For `CC1=C2C[C@H]3[C@@H](CC=C4C[C@@H](O)CC[C@@]43C)[C@@H]2CC[C@]12O[C@@H]1C[C@H](C)CN[C@H]1[C@H]2C` [CYCLOPAMINE], the Activity stood at 511.72% with H4 [15]; 108.75% in the test with H4 [2]; 75.21% in the test with H4 [3]; 103.97% with H4 [5]; 109.69% in the test with H4 [6]; 111.02% in the test with H4 [9]. The Activity with H4 [16] came out at 110.76%; with H4 [17], 313.88%; in the test on H4 [10], 96.38%; with H4 [18] it was 1564.12%; in the test on H4 [14], 91.74%.
